Assay outcomes (PubChem)
Sampled rows, rich in hits. Any-hit rate of the full collection: about 3.7%.
KCNK9 inh = KCNK9 potassium channel inhibitors, primary screen, HEK293 cells, thallium flux; Potassium channel subfamily K member 9 (Homo sapiens), Q9NPC2; FluxOR thallium flux fluorescence; active compounds read low; B-score at 10 µM; 310,000 compounds, 1.2% hits;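 active = ratio B-score over 3 SD below the library mean, with starting fluorescence within 5 SD of its mean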;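 note: negative B-score means less thallium flux so channel inhibition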
Target sequence (Q9NPC2 whole entry, looked up): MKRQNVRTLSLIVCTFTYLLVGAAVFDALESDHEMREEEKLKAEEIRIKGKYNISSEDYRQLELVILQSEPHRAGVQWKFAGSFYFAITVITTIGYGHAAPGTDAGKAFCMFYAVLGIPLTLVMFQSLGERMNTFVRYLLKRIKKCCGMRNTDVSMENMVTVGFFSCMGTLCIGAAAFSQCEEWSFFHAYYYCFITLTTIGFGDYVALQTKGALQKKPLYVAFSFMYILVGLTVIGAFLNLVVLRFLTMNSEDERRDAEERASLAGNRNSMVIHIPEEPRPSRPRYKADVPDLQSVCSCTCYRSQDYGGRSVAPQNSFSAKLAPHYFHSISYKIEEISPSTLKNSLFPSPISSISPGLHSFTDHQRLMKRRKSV
Kir21 inh = inhibitors of mouse Kir2.1 inward-rectifier potassium channel; Inward rectifier potassium channel 2 (Mus musculus), P35561; 310,000 compounds, 0.85% hits; B-score at 10 µM; HEK293-Kir2.1, FluxOR thallium flux fluorescence; active compounds read low;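 active = fluorescence ratio B-score at or below minus 3 SD of library scores, with starting-brightness B-score within 2 SD, cut at about -4.2 in these data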;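 note: channel flux triggered by added potassium and thallium sulfate stimulus; B-score of peak minus minimum fluorescence over baseline after thallium stimulus; more negative B-score means stronger Kir2.1 block with less thallium influx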
KCNQ1 pot = potentiators or activators of KCNQ1 channel, primary screen, cell-based, thallium flux, high-throughput | 310,000 compounds, 0.35% hits | CHO-K1 KCNQ1, thallium flux FluxOR fluorescence; active compounds read high | Potassium voltage-gated channel subfamily KQT member 1 (Homo sapiens), P51787 | B-score at 10 µM;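 active = fluorescence ratio B-score, a plate-corrected score, at least three library SD, with initial intensity B-score within 5 SD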
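Assay system: CHO-K1 cells stably expressing KCNQ1; Medium: assay buffer with matched DMSO; Also added: K+/Tl+ depolarizing stimulus; Dosing: single dose; Timing: dye 90 min, compound 20 min, room temperature; Measured by: kinetic FluxOR thallium fluorescence, 10-s 1-Hz baseline, 110-s post-stimulus read; Read-out: peak-minus-minimum fluorescence over initial fluorescence, negative-control normalized, B-scored.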
hERG rescue = hERG rescue from dofetilide block, primary screen, cell-based, CHO-hERG, FluxOR thallium flux, dofetilide IC70. dofetilide IC70 present. activation (rescue from dofetilide block), less the hit threshold, % at 10 µM. 310,000 compounds, 0.51% hits. AID 1511, 2009;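 active = activation above the mean of controls blocked by dofetilide plus 5 SD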;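 note: thallium influx through hERG after potassium depolarization seen as dye fluorescence rise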
KCNK3 block = human KCNK3 channel inhibitors, primary screen, CHO cells, FluxOR thallium flux, B-score; FluxOR fluorescence; active compounds read low; B-score at 10 µM; AID 602410, 2012; 340,000 compounds, 0.84% hits;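 active = B-score under library mean minus 4 SD, starting fluorescence ratio at most library mean plus 5 SD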;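 note: more negative B-score means stronger inhibition of thallium flux through KCNK3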
KCNQ1 block = inhibitors of human KCNQ1 channel, primary screen, cell-based, thallium flux, high-throughput; AID 2642, 2010; CHO-K1 KCNQ1, FluxOR thallium flux fluorescence; active compounds read high; 310,000 compounds, 1.3% hits; B-score at 10 µM; Potassium voltage-gated channel subfamily KQT member 1 (Homo sapiens), P51787;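 active = compounds whose thallium flux B-score, printed positive for inhibition, exceeds three library SD while starting fluorescence stays within three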;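 note: channel opened by potassium depolarization with thallium stimulus after 20 min compound exposure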
KCNK3 inh conf = retest of human KCNK3 channel inhibitors, confirmation, CHO cells, FluxOR thallium flux, triplicate. shares compounds with KCNK3 block. FluxOR fluorescence; 0% buffer, 100% carvedilol maximal block. ratio percent of control, % at 10 µM. 2,400 compounds, 99% hits. AID 651638, 2012;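 active = ratio percent of control, averaged over triplicates, above buffer control mean plus 5 SD, cut at about 64% in these data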;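 note: ratio is the fluorescence rise from min to max over baseline after thallium stimulus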
KCNK3 uninduced = thallium flux inhibition in non-induced cells, primary screen, counter-screen for KCNK3 inhibitor project, cell-based, non-induced KCNK3 line, FluxOR thallium, triplicate | 2,400 compounds, 40% hits | AID 651747, 2012 | non-induced KCNK3 parental cells; active compounds read low | thallium flux ratio (lower = more inhibition) at 10 µM | shares compounds with KCNK3 block;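 active = thallium flux ratio, averaged over three wells, more than 5 SD below the buffer control mean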;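 note: host cells are CHO cells without KCNK3 induction; ratio is peak minus trough fluorescence over baseline then normalized to buffer controls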
Starred values were filed as active, the others as inactive; i = inactive; . = not tested or not shown.

SMILES	KCNK9 inh	Kir21 inh	KCNQ1 pot	hERG rescue	KCNK3 block	KCNQ1 block	KCNK3 inh conf	KCNK3 uninduced
Cc1cccc(-n2c(=O)c3c(n4cnnc24)-c2ccccc2CC32CCCCC2)c1	i	-1.1	i	-14	i	i	.	.
Cc1nn(Cc2ccc(Cl)cc2)c(C)c1NC(=O)c1noc2c1CCc1ccccc1-2	i	0.39	i	-8	-8.7*	i	117*	i
Cc1c(N2C(=O)/C(=C/c3cccc4ccccc34)SC2=S)c(=O)n(-c2ccccc2)n1C	i	1.2	i	-8	i	i	.	.
CC(=N)c1c(O)cc(C)oc1=O	.	.	.	.	i	.	.	.
CCOC(=O)c1cc(C#N)c(SCC(=O)c2cc(C#N)c(SC)nc2C)nc1C	i	1.1	i	-1	-11*	i	107*	0.14*
COc1cccc(NC(=O)CN(C)C(=O)CSCC(=O)Nc2ccc(C)cc2)c1	.	.	.	.	i	.	.	.
CC(C)C1CC(CCNCc2ccc(N(C)C)cc2)(c2ccccc2)CCO1 (stereo not given)	i	-2.4	i	-7	i	i	.	.
Cc1ccc(NC(=O)CN2C(=O)NC(C)(c3ccccc3)C2=O)c(C)c1 (stereo not given)	i	-1.8	i	-1	-11*	i	85*	i
CSc1ccc(CN(C)C(=O)C(c2ccccc2)c2ccccc2)cc1	i	-0.18	i	-7	-10*	i	126*	0.13*
COc1ccc(NC(=O)COC(=O)c2c3c(nc4ccccc24)CCCC3)cc1Cl	-9.7*	-0.54	i	-6	-9.1*	i	120*	0.15*
CCN(CC)c1ccc(/C=N/N2CCN(Cc3ccccc3Cl)CC2)c(O)c1	i	-1.6	i	-7	i	i	.	.
CCCn1c(CNc2ccc(Br)cc2)nc2ccccc21	i	0.09	i	-15	-12*	i	124*	0.14*
CCOC(=O)c1sc2nc(C)nc(NCc3cccnc3)c2c1C	i	0.03	i	-6	i	i	.	.
COc1ccccc1NS(=O)(=O)c1ccc(O)c(C(=O)OCC(=O)c2ccc(Cl)cc2Cl)c1	i	0.24	i	-5	i	i	.	.
COc1ccc(-c2cc(C(=O)Nc3ccccc3N3CCOCC3)c3ccccc3n2)cc1OC	i	0.15	i	-19	-8.7*	i	95*	0.13*
O=C(Nc1ccc(Cl)cn1)c1ccc(Br)c(S(=O)(=O)N2CCCCC2)c1	-7.4*	1.1	i	-5	i	i	102*	i
Cc1ccc(C(=O)Nc2cccc(NC(=O)c3cccs3)c2)c(C)c1	-7*	0.59	i	-3	-11*	i	85*	i
COc1cccc(NC(=O)COC(=O)c2c3c(nc4ccccc24)CCC(C)C3)c1 (stereo not given)	i	-1.4	i	-22	-10*	i	96*	i
N#Cc1cccc(NC(=O)c2ccccc2C(=O)O)c1	i	-1	i	-7	i	i	.	.
NC(=O)c1nsc(C(=O)N(Cc2ccccc2Cl)C(C(=O)NCC2CCCO2)c2ccc(O)cc2)c1N (stereo not given)	i	0.41	i	-13	i	i	.	.
